Laboratory results from publication PMC11365375 (Acta Pharmaceutica Sinica. B, 2024).

Key:
H460^R231Q cells = test: Cell proliferation assay; format: cell-based, human; settings: for IC50: Homo sapiens, 72 h, read-out: H460^R231Q (IC50, μmol/L)
How it was run: (§1)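 Human NCI-H460 NSCLC cells engineered to express wild-type or R231Q DOT1L (aa 1–416) were grown in RPMI 1640 with 10% FBS. Cells were seeded in 96-well plates and exposed to a range of test compound concentrations for 72 h at 37 °C, 5% CO₂. Growth was read by CCK-8 on a plate reader, and IC50 values were derived from the dose–response.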

H460^WT cells = test: Cell proliferation assay; format: cell-based; settings: Homo sapiens, 72 h, read-out: H460^WT (IC50, μmol/L)
How it was run: as §1

[1] = system: DOT1L^R231Q mediated H3K79me2 level in H460^R231Q cells; test: Quantitative Western blot analysis of H3K79me2 level in H460^R231Q cells; format: cell-based, human
How it was run: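 H460^R231Q cells were treated with test compound, and histones were extracted with a total histone extraction kit; protein was quantified by BCA. Extracts were resolved on 8–15% SDS-PAGE, transferred to PVDF and probed for H3K79me2 and histone H3, with ECL/X-ray film detection. Band densities were quantified, and H3K79me2 was normalised to H3. The dimethylation index was the compound value divided by the SGC0946 (positive control) value.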

H460^R231Q = settings: R231Q group, in vivo; cited from earlier work
[2] = system: H3K27me3, H3K9me2, H3K4me1 and H3K36me2 levels; test: WB analysis of common histone H3 modifications in H460^R231Q cells; format: cell-based, human; settings: Fig. 7
How it was run: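 H460^R231Q cells were treated with test compound alongside an SGC0946 positive control. Histone extracts (or RIPA lysates with protease/phosphatase inhibitors) were quantified by BCA, separated on 8–15% SDS-PAGE and blotted to PVDF. Blots were probed for H3K27me3, H3K9me2, H3K4me1 and H3K36me2 and detected by ECL on X-ray film. Membranes were stripped and reprobed for proteins of similar size.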

DOT1L^WT = DOT1L^WT (Homo sapiens, UniProt Q8TEK3); test: DOT1L^WT methyltransferase assay; format: biochemical
Sequence of DOT1L^WT (Q8TEK3 whole entry): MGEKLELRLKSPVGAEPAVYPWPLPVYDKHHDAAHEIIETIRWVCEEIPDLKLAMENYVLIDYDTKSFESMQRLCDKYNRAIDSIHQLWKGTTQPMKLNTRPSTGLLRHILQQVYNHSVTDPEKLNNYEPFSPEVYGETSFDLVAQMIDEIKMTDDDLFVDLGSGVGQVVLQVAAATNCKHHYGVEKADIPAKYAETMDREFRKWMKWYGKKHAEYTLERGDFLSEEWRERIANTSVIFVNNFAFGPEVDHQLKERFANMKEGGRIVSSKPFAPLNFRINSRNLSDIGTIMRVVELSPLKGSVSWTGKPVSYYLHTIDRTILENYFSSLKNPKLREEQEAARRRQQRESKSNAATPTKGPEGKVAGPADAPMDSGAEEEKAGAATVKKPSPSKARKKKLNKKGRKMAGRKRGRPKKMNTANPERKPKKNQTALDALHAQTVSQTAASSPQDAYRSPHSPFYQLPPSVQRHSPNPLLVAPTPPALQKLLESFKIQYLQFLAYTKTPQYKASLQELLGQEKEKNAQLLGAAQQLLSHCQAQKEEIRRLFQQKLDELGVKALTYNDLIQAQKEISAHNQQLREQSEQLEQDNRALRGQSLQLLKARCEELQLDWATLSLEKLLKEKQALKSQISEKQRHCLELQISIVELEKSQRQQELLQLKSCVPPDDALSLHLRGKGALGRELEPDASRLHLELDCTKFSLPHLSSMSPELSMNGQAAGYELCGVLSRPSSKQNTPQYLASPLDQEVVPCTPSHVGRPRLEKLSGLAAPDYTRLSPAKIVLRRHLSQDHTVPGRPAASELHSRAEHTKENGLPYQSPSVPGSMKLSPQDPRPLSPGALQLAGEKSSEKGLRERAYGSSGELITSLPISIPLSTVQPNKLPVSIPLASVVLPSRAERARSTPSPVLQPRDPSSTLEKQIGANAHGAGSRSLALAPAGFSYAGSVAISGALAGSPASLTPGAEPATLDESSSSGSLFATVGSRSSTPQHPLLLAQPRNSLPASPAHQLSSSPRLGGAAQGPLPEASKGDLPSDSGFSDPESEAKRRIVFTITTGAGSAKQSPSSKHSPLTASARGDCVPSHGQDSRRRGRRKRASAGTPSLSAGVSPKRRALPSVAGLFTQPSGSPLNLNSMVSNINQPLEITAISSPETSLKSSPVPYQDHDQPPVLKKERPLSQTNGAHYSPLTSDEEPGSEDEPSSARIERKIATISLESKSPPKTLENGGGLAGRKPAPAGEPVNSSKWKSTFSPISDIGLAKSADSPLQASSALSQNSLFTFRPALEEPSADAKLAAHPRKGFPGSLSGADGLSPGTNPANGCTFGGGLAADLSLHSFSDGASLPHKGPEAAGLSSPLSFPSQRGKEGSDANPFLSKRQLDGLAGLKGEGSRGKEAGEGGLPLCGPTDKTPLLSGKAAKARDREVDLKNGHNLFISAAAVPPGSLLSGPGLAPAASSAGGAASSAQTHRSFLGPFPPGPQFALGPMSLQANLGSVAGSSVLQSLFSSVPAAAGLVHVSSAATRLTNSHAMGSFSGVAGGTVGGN
How it was run: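 Commercial wild-type DOT1L was preincubated with test compound, 1% DMSO vehicle or SGC0946 positive control for 15 min at 25 °C. Nucleosomes plus SAM were added for 60 min, then detection buffer for 10 min, then anti-SAH-Lumi4-Tb and SAH-d2 for 60 min, all at 25 °C. The TR-FRET 665/620 nm ratio was read. % inhibition was scaled between vehicle and positive control; dose–response in duplicate, fitted for IC50.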

H460^WT = settings: WT group, in vivo; cited from earlier work
[3] = cited from earlier work

| Compound | IC50 (H460^R231Q cells) [µmol/L] | further results |
| --- | --- | --- |
| CCN1CCN(C(=O)CN(C[C@H]2O[C@@H](n3cnc4c(N)ncnc43)[C@H](O)[C@@H]2O)C2CCN(Cc3nc4ccc(NC(=O)C(C)(C)C)cc4[nH]3)CC2)CC1 [Compound 29] | 29.2 ± 1.63 | – |
| COc1cc(CN2CC3CC(N(C[C@H]4O[C@@H](n5cnc6c(N)ncnc65)[C@H](O)[C@@H]4O)C(C)C)CC3C2)cc(OC)c1OC (some centres unmarked) [Compound 10] | 95.9 ± 4.26 | IC50 (H460^WT cells): > 100 µmol/L |
| CN(C)C(=O)CN(C[C@H]1O[C@@H](n2cnc3c(N)ncnc32)[C@H](O)[C@@H]1O)C1CC2CN(C(=O)Nc3ccc(NC(=O)C(C)(C)C)cc3)CC2C1 (some centres unmarked) [Compound 21] | 72.5 ± 4.5 | – |
| COc1ccc(NC(=O)N2CC3CC(N(C[C@H]4O[C@@H](n5cnc6c(N)ncnc65)[C@H](O)[C@@H]4O)C(C)C)CC3C2)cc1 (some centres unmarked) [Compound 4] | 60 ± 5.84 | IC50 (H460^WT cells): > 100 µmol/L |
| CCN(CC)CCCN(C[C@H]1O[C@@H](n2cnc3c(N)ncnc32)[C@H](O)[C@@H]1O)C1CCN(Cc2nc3ccc(NC(=O)C(C)(C)C)cc3[nH]2)CC1 [Compound 42] | 73.3 ± 3.18 | – |
| CC(C)(C)C(=O)Nc1ccc2[nH]c(CN3CCC(N(CCC(=O)N4CCS(=O)(=O)CC4)C[C@H]4O[C@@H](n5cnc6c(N)ncnc65)[C@H](O)[C@@H]4O)CC3)nc2c1 [Compound 34] | 59.4 ± 4.38 | – |
| COC1(OC)CCN(CCCN(C[C@H]2O[C@@H](n3cnc4c(N)ncnc43)[C@H](O)[C@@H]2O)C2CCN(Cc3nc4cc(NC(=O)C(C)(C)C)ccc4[nH]3)CC2)CC1 [Compound 41] | 32.5 ± 3.56 | – |
| CC(C)(C)C(=O)Nc1ccc(NC(=O)N2CC3CC(N(CC(=O)N4CCSCC4)C[C@H]4O[C@@H](n5cnc6c(N)ncnc65)[C@H](O)[C@@H]4O)CC3C2)cc1 (some centres unmarked) [Compound 22] | 44.6 ± 3.87 | – |
| CN(C)C(=O)CN(C[C@H]1O[C@@H](n2cnc3c(N)ncnc32)[C@H](O)[C@@H]1O)C1CCN(Cc2nc3cc(NC(=O)C(C)(C)C)ccc3[nH]2)CC1 [Compound 25] | 70 ± 2.44 | – |
| COC(=O)CN(C[C@H]1O[C@@H](n2cnc3c(N)ncnc32)[C@H](O)[C@@H]1O)C1CC2CN(C(=O)Nc3ccc(NC(=O)C(C)(C)C)cc3)CC2C1 (some centres unmarked) [Compound 19] | > 100 | – |
| CN(C[C@H]1O[C@@H](n2cnc3c(N)ncnc32)[C@H](O)[C@@H]1O)C1CC2CN(C(=O)Nc3ccc(C(C)(C)C)cc3)CC2C1 (some centres unmarked) [Compound 1] | 77.6 ± 3.18 | IC50 (H460^WT cells): > 100 µmol/L |
| CC(C)N(C[C@H]1O[C@@H](n2cnc3c(N)ncnc32)[C@H](O)[C@@H]1O)C1CC2CN(C(=O)Nc3ccc(NC(=O)C(C)(C)C)cc3)CC2C1 (some centres unmarked) [Compound 5] | 37.9 ± 3.09 | IC50 (H460^WT cells): > 100 µmol/L; inhibitory activity against DOT1L^R231Q in WB assay ([1]; H3K79me2 level, H460^R231Q cells): moderate inhibitory activity |
| CC1CCN(CCCN(C[C@H]2O[C@@H](n3cnc4c(N)ncnc43)[C@H](O)[C@@H]2O)C2CCN(Cc3nc4cc(NC(=O)C(C)(C)C)ccc4[nH]3)CC2)CC1 [Compound 38] | 43.1 ± 1.88 | – |
| COC(=O)C1CCN(CCCN(C[C@H]2O[C@@H](n3cnc4c(N)ncnc43)[C@H](O)[C@@H]2O)C2CCN(Cc3nc4cc(NC(=O)C(C)(C)C)ccc4[nH]3)CC2)CC1 [Compound 40] | 55.3 ± 5.49 | – |
| CC(C)N(CCCNC(=O)Nc1ccc(C(C)(C)C)cc1)C[C@H]1O[C@@H](n2cc(Br)c3c(N)ncnc32)[C@H](O)[C@@H]1O [SGC0946] | 38 ± 5.24 | TGI (H460^R231Q): 26.5%; IC50 (H460^WT cells): 9.18 ± 0.11 µmol/L; H3K79me2 level (WB of common histone H3 modifications) ([1]; H460^R231Q cells, Fig. 7): decrease; H3K27me3, H3K9me2, H3K4me1 and H3K36me2 levels [2]: remained relatively unchanged; IC50 (DOT1L^WT): 0.0184 µM; TGI (H460^WT): 44.4% |
| CC(C)N(CCC1CC2CN(Cc3ccc(C#N)cc3)CC2C1)C[C@H]1O[C@@H](n2cnc3c(N)ncnc32)[C@H](O)[C@@H]1O (some centres unmarked) [Compound 16] | 96.6 ± 5.07 | – |
| CC(C)(C)C(=O)Nc1ccc2[nH]c(CN3CCC(N(CCC(=O)NCC4CCCO4)C[C@H]4O[C@@H](n5cnc6c(N)ncnc65)[C@H](O)[C@@H]4O)CC3)nc2c1 (some centres unmarked) [Compound 32] | 96.5 ± 5.45 | – |
| CC(C)N(CCC1CC2CN(C(=O)Nc3ccc(NC(=O)C(C)(C)C)cc3)CC2C1)C[C@H]1O[C@@H](n2cnc3c(N)ncnc32)[C@H](O)[C@@H]1O (some centres unmarked) [Compound 14] | > 100 | – |
| CC(C)(C)C(=O)Nc1ccc2[nH]c(CN3CCC(N(CCC(=O)N4CCSCC4)C[C@H]4O[C@@H](n5cnc6c(N)ncnc65)[C@H](O)[C@@H]4O)CC3)nc2c1 [Compound 35] | 18.6 ± 0.94 | – |

| Compound | IC50 (H460^R231Q cells) [µmol/L] | further results |
| --- | --- | --- |
| CC(C)N(CCC1CC2CN(C(=O)Nc3ccc(Br)cc3)CC2C1)C[C@H]1O[C@@H](n2cnc3c(N)ncnc32)[C@H](O)[C@@H]1O (some centres unmarked) [Compound 13] | 87.2 ± 7.63 | – |
| COc1ccc(CN2CC3CC(N(C[C@H]4O[C@@H](n5cnc6c(N)ncnc65)[C@H](O)[C@@H]4O)C(C)C)CC3C2)cc1Br (some centres unmarked) [Compound 8] | 85.8 ± 6.87 | IC50 (H460^WT cells): > 100 µmol/L |
| CC(C)(C)C(=O)Nc1ccc2[nH]c(CN3CCC(N(CCCN4CCC(O)CC4)C[C@H]4O[C@@H](n5cnc6c(N)ncnc65)[C@H](O)[C@@H]4O)CC3)nc2c1 [Compound 36] | 8.76 ± 0.61 | H3K79me2 level mediated by DOT1L^R231Q ([1]; 5 μmol/L, WB): significantly reduced |
| CC(C)N(CCC1CC2CN(Cc3ccc(F)c(F)c3)CC2C1)C[C@H]1O[C@@H](n2cnc3c(N)ncnc32)[C@H](O)[C@@H]1O (some centres unmarked) [Compound 17] | 82 ± 3.25 | – |
| CC(C)NC(=O)CCN(C[C@H]1O[C@@H](n2cnc3c(N)ncnc32)[C@H](O)[C@@H]1O)C1CCN(Cc2nc3cc(NC(=O)C(C)(C)C)ccc3[nH]2)CC1 [Compound 33] | 73 ± 5.07 | – |
| CCN1CCN(CCCN(C[C@H]2O[C@@H](n3cnc4c(N)ncnc43)[C@H](O)[C@@H]2O)C2CCN(Cc3nc4cc(NC(=O)C(C)(C)C)ccc4[nH]3)CC2)CC1 [Compound 39] | 27.6 ± 1.31 | fold decreased activity against H460^R231Q cells (H460^R231Q cells; versus 37): 4 fold |
| CC(C)(C)C(=O)Nc1ccc2nc(CN3CCC(N(CC(=O)NCc4ccco4)C[C@H]4O[C@@H](n5cnc6c(N)ncnc65)[C@H](O)[C@@H]4O)CC3)[nH]c2c1 [Compound 31] | > 100 | – |
| CC(C)N(CCC1CC2CN(C(=O)Nc3ccc(C(C)(C)C)cc3)CC2C1)C[C@H]1O[C@@H](n2cnc3c(N)ncnc32)[C@H](O)[C@@H]1O (some centres unmarked) [Compound 12] | > 100 | – |
| CN(C[C@H]1O[C@@H](n2cnc3c(N)ncnc32)[C@H](O)[C@@H]1O)C1CCN(Cc2nc3cc(NC(=O)C(C)(C)C)ccc3[nH]2)CC1 [Compound 23] | 34.8 ± 1.92 | – |
| COC(=O)CN(C[C@H]1O[C@@H](n2cnc3c(N)ncnc32)[C@H](O)[C@@H]1O)C1CCN(Cc2nc3cc(NC(=O)C(C)(C)C)ccc3[nH]2)CC1 [Compound 24] | 94 ± 7.07 | – |
| CC1CCN(C(=O)CN(C[C@H]2O[C@@H](n3cnc4c(N)ncnc43)[C@H](O)[C@@H]2O)C2CCN(Cc3nc4ccc(NC(=O)C(C)(C)C)cc4[nH]3)CC2)CC1 [Compound 27] | 46.7 ± 3.7 | – |
| CC(C)(C)C(=O)Nc1ccc2nc(CN3CCC(N(CC(=O)N4CCC(O)CC4)C[C@H]4O[C@@H](n5cnc6c(N)ncnc65)[C@H](O)[C@@H]4O)CC3)[nH]c2c1 [Compound 28] | 22.5 ± 1.81 | – |
| CC(C)(C)C(=O)Nc1ccc2nc(CN3CCC(N(CC(=O)N4CCCC4)C[C@H]4O[C@@H](n5cnc6c(N)ncnc65)[C@H](O)[C@@H]4O)CC3)[nH]c2c1 [Compound 26] | 46.7 ± 2.69 | – |
| CC(C)N(C[C@H]1O[C@@H](n2cnc3c(N)ncnc32)[C@H](O)[C@@H]1O)C1CC2CN(Cc3c(F)cc(Br)cc3F)CC2C1 (some centres unmarked) [Compound 11] | 68.2 ± 3.03 | IC50 (H460^WT cells): > 100 µmol/L |
| CC(C)(C)C(=O)Nc1ccc2nc(CN3CCC(N(CC(=O)N4CCOCC4)C[C@H]4O[C@@H](n5cnc6c(N)ncnc65)[C@H](O)[C@@H]4O)CC3)[nH]c2c1 [Compound 30] | 46.1 ± 3 | – |
| CC(C)N(C[C@H]1O[C@@H](n2cnc3c(N)ncnc32)[C@H](O)[C@@H]1O)[C@H]1C[C@@H](CCc2nc3cc(C(C)(C)C)ccc3[nH]2)C1 [EPZ5676] | – | clearance [3]: 68 mL/min/kg; oral bioavailability (F) [3]: 0% |
| CC(C)N(C[C@H]1O[C@@H](n2cnc3c(N)ncnc32)[C@H](O)[C@@H]1O)C1CC2CN(C(=O)Nc3ccc(Br)cc3)CC2C1 (some centres unmarked) [Compound 3] | 48.8 ± 2.76 | IC50 (H460^WT cells): > 100 µmol/L |
| CC(C)N(C[C@H]1O[C@@H](n2cnc3c(N)ncnc32)[C@H](O)[C@@H]1O)C1CC2CN(C(=O)Nc3ccc(C(C)(C)C)cc3)CC2C1 (some centres unmarked) [Compound 2] | 40.1 ± 3.73 | IC50 (H460^WT cells): > 100 µmol/L |
| CC(C)(C)C(=O)Nc1ccc(NC(=O)N2CC3CC(N(CC(=O)NC4CC4)C[C@H]4O[C@@H](n5cnc6c(N)ncnc65)[C@H](O)[C@@H]4O)CC3C2)cc1 (some centres unmarked) [Compound 20] | 52.7 ± 2.99 | – |
